The source made the active and inactive calls. No cut-off for these calls is given here.
Experiments:
[1] = biological target: Signal transducer and activator of transcription 3 (Homo sapiens) (UniProt P40763); experiment: Inhibition of STAT-3 activity in HELF cells at 10 uM; assay type: cell-based
Method in brief: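 HELF cells grown in DMEM with 10% FCS under humidified 5% CO2, transfected with pSTAT-3-TA-luc firefly luciferase reporter plasmid by lipofectamine 2000. After 24 h, treated in 5% FBS with compound or DMSO for 24 h. Luciferase activity read in cell lysates by luminometer; activity expressed relative to DMSO-treated transfected cells set at 100%.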

[2] = system: Liver microsomes; experiment: Antioxidant activity against Fe2+-cystine induced lipid peroxidation in rat liver microsomes at 10 uM; assay type: functional; conditions: Microsome
[3] = system: HCT-8; experiment: Cytotoxicity against human HCT8 cells at 10 uM after 96 hrs by MTT assay; assay type: functional, cell-based
[4] = biological target: T1, Tyrosine-protein phosphatase non-receptor type 1 (Homo sapiens) (UniProt P18031); experiment: Inhibition of GST-tagged human PTP1B PTPase activity using p-NPP as substrate at 10 uM after 10 mins by spectrophotometry
T1 sequence (whole entry): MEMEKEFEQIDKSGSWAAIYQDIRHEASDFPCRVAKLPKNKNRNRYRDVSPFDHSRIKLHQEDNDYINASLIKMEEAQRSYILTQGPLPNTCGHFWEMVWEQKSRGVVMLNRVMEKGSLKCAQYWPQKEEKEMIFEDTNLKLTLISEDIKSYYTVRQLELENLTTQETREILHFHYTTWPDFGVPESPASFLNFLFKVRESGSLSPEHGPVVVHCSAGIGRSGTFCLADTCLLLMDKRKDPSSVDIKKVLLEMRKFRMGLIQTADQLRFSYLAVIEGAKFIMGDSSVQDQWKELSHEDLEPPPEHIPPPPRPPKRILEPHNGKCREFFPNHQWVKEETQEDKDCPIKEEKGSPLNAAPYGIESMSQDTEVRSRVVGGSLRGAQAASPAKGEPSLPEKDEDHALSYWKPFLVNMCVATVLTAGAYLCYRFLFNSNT

[5] = system: BGC-823; experiment: Cytotoxicity against human BGC823 cells at 10 uM after 96 hrs by MTT assay; assay type: functional, cell-based
[6] = system: KETR3; experiment: Cytotoxicity against human Ketr3 cells at 10 uM after 96 hrs by MTT assay; assay type: functional, cell-based
[7] = system: PC-12; experiment: Neuroprotective activity against glutamate-induced neurotoxicity in rat PC12 cells at 10 uM preincubated for 24 hrs prior challenge measured after 24 hrs by MTT assay; assay type: functional, cell-based
[8] = Antiinflammatory activity in rat polymorphonuclear leukocytes assessed as inhibition of platelet-activating factor-induced glucuronidase release at 10 uM preincubated for 15 mins before challenge by spectrophotometry; assay type: functional
[9] = system: MCF7; experiment: Cytotoxicity against human MCF7 cells at 10 uM after 96 hrs by MTT assay; assay type: functional, cell-based
[10] = system: A549; experiment: Cytotoxicity against human A549 cells at 10 uM after 96 hrs by MTT assay; assay type: functional, cell-based
[11] = system: Human immunodeficiency virus 1; experiment: Antiviral activity against HIV1 infected in 293T cells at 10 uM pretreated for 15 mins prior infection measured after 48 hrs by luciferase reporter gene assay; assay type: functional, organism-based
[12] = system: Bel-7402; experiment: Cytotoxicity against human Bel7402 cells at 10 uM after 96 hrs by MTT assay; assay type: functional, cell-based

Chain of Signal transducer and activator of transcription 3 (Homo sapiens) (P40763 whole entry): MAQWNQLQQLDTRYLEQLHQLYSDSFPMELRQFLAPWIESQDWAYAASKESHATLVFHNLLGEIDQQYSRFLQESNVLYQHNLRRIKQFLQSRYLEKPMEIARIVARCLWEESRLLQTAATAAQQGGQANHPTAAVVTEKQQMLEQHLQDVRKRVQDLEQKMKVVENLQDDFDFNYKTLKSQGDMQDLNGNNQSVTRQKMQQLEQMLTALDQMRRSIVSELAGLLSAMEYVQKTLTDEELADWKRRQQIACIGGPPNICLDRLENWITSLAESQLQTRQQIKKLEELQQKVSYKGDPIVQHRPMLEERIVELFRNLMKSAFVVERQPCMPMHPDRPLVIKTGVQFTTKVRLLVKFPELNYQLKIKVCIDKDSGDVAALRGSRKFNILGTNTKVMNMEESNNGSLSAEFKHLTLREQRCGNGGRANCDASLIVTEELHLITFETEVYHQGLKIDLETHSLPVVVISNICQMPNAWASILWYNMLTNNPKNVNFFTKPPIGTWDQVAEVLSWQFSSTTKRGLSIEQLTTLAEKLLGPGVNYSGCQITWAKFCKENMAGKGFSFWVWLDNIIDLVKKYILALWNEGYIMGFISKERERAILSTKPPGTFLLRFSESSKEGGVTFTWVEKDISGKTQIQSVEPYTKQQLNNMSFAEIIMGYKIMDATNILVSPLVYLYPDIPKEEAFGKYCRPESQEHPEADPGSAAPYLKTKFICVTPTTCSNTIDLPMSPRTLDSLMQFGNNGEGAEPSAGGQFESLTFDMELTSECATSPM

C=C[C@H]1[C@H](O[C@@H]2O[C@H](CO)[C@@H](O)[C@H](O)[C@H]2O)OC=C(C(=O)O)[C@H]1C[C@H]1OC(=O)C(O)=C1c1ccccc1 [LONIPHENYRUVIRIDOSIDE D]
inhibition [1]: 48.8% | Activity [2]: inactive | Activity [3]: inactive | inhibition [4]: inactive | Activity [5]: inactive | Activity [6]: inactive | Activity [7]: inactive | inhibition at 10 µM [8]: < 30% | Activity [9]: inactive | Activity [10]: inactive | Activity [11]: inactive | Activity [12]: inactive
